Rows were chosen to be rich in hits. Some 12% of all compounds tested hit in one or more screens of this group.
PKD1 inh = inhibitors of human PKD1 kinase, biochemical, fluorescence polarization. inhibition, % (test concentration not listed). PKD1 kinase fluorescence polarization assay. 200,000 tested, 0.056% active. AID 797, 2007
Rad51 HR inh = human RAD51 strand exchange inhibitors, primary screen, biochemical, fluorescence | DNA repair protein RAD51 homolog 1 (Homo sapiens), Q06609 | hRad51 DNA strand exchange, fluorescence dequenching | inhibition, % at 10 µM | 200,000 tested, 0.085% active;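 active = inhibition above 40% at the single screening dose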
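Read-out basis: percent inhibition relative to plate controls and blanks / Assay system: human Rad51 nucleoprotein filaments preassembled on unlabelled ssDNA / Timing: filaments 15 min 37 °C, then compound 30 min / Control set: per-plate controls and blanks / Technique: fluorescence dequenching at 485/520 nm / Compound: 10 µM final, single point / Also added: Fluorescein- and BHQ1-tagged 47-mer duplex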
Wee1 stabilizer = Wee1 degradation inhibitors, primary screen, cell-based, HeLa, Wee1K328M-luciferase, luminescence | Wee1-like protein kinase (Homo sapiens), P30291 | reporter increase, % at 5 µM | 220,000 tested, 1.2% active | HeLa Luc-Wee1K328M stability; 100% = proteasome inhibitor MG132 effect;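 active = activation above the mean of all tested compounds plus 3 SD, set per screening run, cut at about 8.8% in these data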;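 note: cells exposed to compound for 20 h before luminescence read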
Target sequence (P30291 whole entry K328M): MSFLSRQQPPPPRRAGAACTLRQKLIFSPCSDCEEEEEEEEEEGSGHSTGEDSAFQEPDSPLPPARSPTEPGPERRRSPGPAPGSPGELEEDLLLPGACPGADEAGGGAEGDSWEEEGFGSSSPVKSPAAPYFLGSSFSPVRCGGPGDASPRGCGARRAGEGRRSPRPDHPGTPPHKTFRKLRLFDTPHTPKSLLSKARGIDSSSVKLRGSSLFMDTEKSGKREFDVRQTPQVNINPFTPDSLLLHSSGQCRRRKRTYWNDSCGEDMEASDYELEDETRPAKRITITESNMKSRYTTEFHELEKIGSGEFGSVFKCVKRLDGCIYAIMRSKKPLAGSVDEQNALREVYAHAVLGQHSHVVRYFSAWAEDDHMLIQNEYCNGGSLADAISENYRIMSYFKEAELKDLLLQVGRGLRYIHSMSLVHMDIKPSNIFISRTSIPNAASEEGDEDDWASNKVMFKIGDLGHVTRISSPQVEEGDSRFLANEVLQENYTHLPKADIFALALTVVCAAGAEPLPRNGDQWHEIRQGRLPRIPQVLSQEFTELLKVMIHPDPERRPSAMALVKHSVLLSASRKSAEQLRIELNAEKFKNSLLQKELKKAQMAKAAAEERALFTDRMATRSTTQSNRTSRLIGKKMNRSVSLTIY
Arbovirus inh = antivirals against arbovirus infection, primary screen, cell-based, full library, 10K replicate subset; arbovirus infection cell-based antiviral screen; inhibition, % at 10 µM; 200,000 tested, 0.37% active; in the data active = inhibition above about 30%
CHOP inh = inhibitors of CHOP promoter induction, primary screen, cell-based, unfolded protein response, luciferase reporter | CHO-K1 CHOP-promoter luciferase, tunicamycin-induced, 15-18 h | inhibition, % at 10 µM | 220,000 tested, 3.8% active;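 active = compounds that reduced the stress-induced luciferase reporter signal by more than about 70% of percent inhibition, limit read from the data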
Lmaj promast = Leishmania major promastigote growth inhibition, primary screen. inhibition, % at 10 µM. Leishmania major promastigotes, resazurin fluorescence viability. 200,000 tested, 9% active. AID 1063, 2008;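 note: promastigotes grown with compound for 44 hours at 28 °C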
A number is an active result; - = inactive; . = not tested or not shown. Cut-off read from the data, not from the text of the source, unless noted: active = inhibition above about 50%; inactive = the rest.

SMILES | PKD1 inh | Rad51 HR inh | Wee1 stabilizer | Arbovirus inh | CHOP inh | Lmaj promast
CCN(CC)C(=O)c1cc(Cl)ccc1NC(=O)c1ccco1 | . | - | - | . | - | .
COc1ccc(-n2c(C)cc(/C=N/Nc3nc(N4CCOCC4)nc(N4CCOCC4)n3)c2C)cc1 | - | - | - | - | - | 98
CC(C)(C)c1ccc(OCC(=O)N/N=C/c2ccsc2)cc1 | - | - | 9.2 | - | - | -
Cc1cccc(N2CCN(C(=O)CCCOc3ccccc3)CC2)c1C | - | - | - | - | 84 | -
O=C1CSC(c2ccc([N+](=O)[O-])cc2)N1CCN1CCCCC1 (stereo unspecified) | - | - | - | - | - | 85.9
CCn1ncc([N+](=O)[O-])c1C(=O)Nc1c(C)nn(Cc2ccc(F)cc2)c1C | - | . | - | - | - | -
O=C(Nc1nccs1)c1cncc(Br)c1 | - | - | - | - | - | -
CCCNC(=S)Nc1ccc2nc(-c3ccccn3)c(-c3ccccn3)nc2c1 | - | . | - | - | - | -
COc1ccccc1C1CC(c2ccc(NS(C)(=O)=O)cc2)=NN1C(=O)c1ccccc1 (stereo unspecified) | - | - | - | - | - | 77
COc1cccc(-c2nnc(NC(=O)c3ccc(S(=O)(=O)N4CCOCC4)cc3)o2)c1 | - | - | - | - | - | 96.3
Cc1ccc(-c2c[n+](Cc3ccc(Cl)c(Cl)c3)c3n2CCC3)cc1 | - | - | - | - | - | 100.2
COC(=O)C1=C(C)Nc2nnnn2C1c1cc(OC)ccc1OC (stereo unspecified) | - | - | - | - | - | -
COCC(=O)N(Cc1cc2ccc(C)c(C)c2n2nnnc12)C1CCCC1 | - | - | - | - | - | -
Cc1cc(=O)[nH]c(-n2[nH]c3c(c2=O)CCCC3)n1 | - | - | - | - | - | -
C=C(C(=O)c1ccccc1)C(CC(=O)c1ccccc1)c1ccccc1 (stereo unspecified) | - | - | - | - | - | 82
COC(=O)c1cc(C(=O)N2CCN(c3cccc(Cl)c3)CC2)cc([N+](=O)[O-])c1 | - | - | - | - | - | 50
O=C(O)c1nccnc1C(=O)Nc1ccccc1-c1ccccc1 | . | - | - | . | - | .
CC(C)[C@H](NC(=O)[C@@H]1Cc2ccccc2CN1C(=O)OC(C)(C)C)C(=O)NCC1CCC(C(=O)O)CC1 (stereo partly specified) | . | - | - | . | - | .
CN(C)S(=O)(=O)c1cccc(NC(=O)CN2C(=O)C3C4C=CC(C4)C3C2=O)c1 (stereo unspecified) | - | - | - | - | - | -
CC(Oc1ccccc1)C(=O)OCC(=O)NC(=O)NCc1ccco1 (stereo unspecified) | - | - | - | - | - | -
CN(C)c1ccc(NS(=O)(=O)c2cc(Cl)ccc2Cl)cc1 | - | - | - | - | - | 64
COc1ccc(-c2nc(C(N)=O)c3[nH]c(=O)n(-c4ccccc4OC)c3n2)c(OC)c1 | - | - | - | - | - | -
O=C1N(CC(=O)N2CCc3ccccc32)CCN1Cc1ccccc1Cl | - | - | - | - | - | -
O=C(O)c1cc2nccc(-c3ccc(F)cc3)n2n1 | - | - | - | - | - | -
Cc1nc2c(sc3nc4c(cc32)COC(C)(C)C4)c(=O)n1CC(=O)NCc1ccco1 | - | - | 9.3 | - | . | -
SMILES | PKD1 inh | Rad51 HR inh | Wee1 stabilizer | Arbovirus inh | CHOP inh | Lmaj promast
COc1ccc(-c2nnc(SCc3nc4ccccc4c(=O)[nH]3)o2)cc1 | . | - | - | . | - | .
COCCNCC(=O)Nc1ccccc1Sc1ccccc1 | - | - | - | - | - | -
Cc1ccc(C)c(N2CCN(C(=S)Nc3ccc4nc(N5CCN(C)CC5)cc(C)c4c3)CC2)c1 | - | - | - | - | 77 | -
COc1ccc(CN2CCN(c3cccc(C)c3C)CC2)cc1OC | - | - | - | - | - | 81.0
O=C(CSC1=NCCS1)Nc1nc2ccccc2s1 | - | - | - | - | - | -
COc1ccc(N2C(=O)C3C4C=CC(C4)C3C2=O)c(OC)c1 (stereo unspecified) | - | - | - | - | - | -
C[n+]1c2n(c3ccccc31)N=C(c1ccccc1)CS2 | - | - | - | - | - | 98
CCC(C)Oc1nc2c(c(=O)n(C)c(=O)n2C)n1C (stereo unspecified) | . | - | - | . | - | .
O=C(N/C=N/O)C1=NOC(CNc2ncc(C(F)(F)F)cc2Cl)C1 (stereo unspecified) | - | - | - | - | - | 98.9
CCOc1ccc(Cl)cc1/C=N/O | - | - | - | - | - | -
CC(OC(=O)c1cccc(S(=O)(=O)Nc2cccc(C(F)(F)F)c2)c1)C(=O)Nc1ccc2c(c1)OCCO2 (stereo unspecified) | - | - | 9.2 | - | - | -
O=S(=O)(NCc1ccccc1)NCc1ccccc1 | - | - | - | - | 73 | -
Cc1cc(C)c2c(c1)-c1c(ssc1=S)C(C)(C)N2C(=O)CN1C(=O)c2ccccc2C1=O | - | - | - | - | - | 97
CCn1cc(CNC(=O)c2cccc([N+](=O)[O-])c2)c(C)n1 | - | - | - | - | - | -
O=C(NNc1nc2ccccc2s1)Nc1ccc(F)cc1 | . | - | - | . | - | .
CCOc1ccc(S(=O)(=O)N2CCN(c3ccc(OC)cc3)CC2)c2cccnc12 | - | - | - | - | - | -
N#Cc1c(Cc2cccc3ccccc23)nn(CCO)c1N | . | - | . | . | . | .
Cc1ccc(NC(=O)C2=C(O)CCn3c2nc2ccccc23)cc1 | - | - | - | - | - | 57.4
O=c1c(C=Nc2cccc(C(F)(F)F)c2)c[nH]n1-c1cccc(Cl)n1 | - | - | - | - | - | -
Cc1ccc(NC(=O)CCOc2ccccc2C)cc1F | - | - | - | - | 71 | -
CC(C)On1c(SCC(=O)N(C)C)nc2ccccc2c1=O | . | - | - | . | - | .
CC(C)COC(=O)N(C)c1ccc(C(O)(C(F)(F)F)C(F)(F)F)cc1 | - | - | - | - | 93 | 100
CCN(CC)CCn1c(=S)[nH]c2ccc(Br)cc2c1=O | - | - | - | - | - | -
Cc1cc(N2CCCC(C(=O)Nc3cccc4ccccc34)C2)n2ncnc2n1 (stereo unspecified) | - | - | - | - | - | -
CCc1nnc(NC(=O)c2ccc(S(=O)(=O)N3CCOCC3)cc2)s1 | - | - | - | - | - | -
SMILES | PKD1 inh | Rad51 HR inh | Wee1 stabilizer | Arbovirus inh | CHOP inh | Lmaj promast
CCN1C(=O)S/C(=C/c2cn(C)c3ccccc23)C1=O | - | - | - | - | - | 82
O=C(c1ccncc1)c1ccc(N2CCN(C3CC(=O)N(Cc4ccccc4)C3=O)CC2)cc1 (stereo unspecified) | - | - | - | - | - | 98
COc1ccc(N2CCN(C(CNC(=O)c3ccco3)c3cccnc3)CC2)cc1 (stereo unspecified) | - | - | - | - | - | -
O=C(CSc1nnc(-c2ccccc2Cl)o1)Nc1ccccn1 | - | - | - | - | - | -
Cc1ccc(NP(=O)(c2ccc(N(C)C)cc2NC(=O)c2cccs2)N2CCOCC2)cc1 (stereo unspecified) | - | - | - | - | - | -
CCOC(=O)CN1C(=O)C(CC)Oc2ccccc21 (stereo unspecified) | - | - | 16.6 | - | - | -

Source: PubChem BioAssay (several laboratories)
